Experimental data: ChEMBL document CHEMBL1129423, “Hypoglycemic activity of a series of alpha-alkylthio and alpha-alkoxy carboxylic acids related to ciglitazone” (J Med Chem, 1996)
Activity calls are given as the source filed them. No cut-off for these calls is given here.

Experiments:
Mus musculus [1] = test: In vivo hypoglycemic activity expressed as percent glucose normalization in db/db mice at 0.05 mg/Kg; Inactive; assay type: functional, organism-based
Mus musculus [2] = test: In vivo hypoglycemic activity expressed as percent glucose normalization in db/db mice at 1 mg/Kg; assay type: functional
Mus musculus [3] = test: In vivo hypoglycemic activity expressed as percent glucose normalization in db/db mice at 0.01 mg/Kg; assay type: functional
Mus musculus [4] = test: In vivo hypoglycemic activity expressed as percent glucose normalization in db/db mice at 0.1 mg/Kg; assay type: functional
Mus musculus [5] = test: In vivo hypoglycemic activity expressed as percent glucose normalization in ob/ob mice at 1 mg/Kg; assay type: functional
Summary of the method: (§1)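 ob/ob mice received oral gavage once daily for 4 days in 0.25% (w/v) methylcellulose in water. Retro-orbital blood was taken before treatment and 24 h after the fourth dose. Glucose was measured by the hexokinase UV method. Results are % glucose normalization relative to vehicle (0%) and englitazone 100 mg/kg (100%), with significance at p<0.05.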

Mus musculus [6] = test: In vivo hypoglycemic activity expressed as percent glucose normalization in ob/ob mice at 0.01 mg/Kg; Inactive; assay type: functional, organism-based; summary of the method: as §1
Mus musculus [7] = test: In vivo hypoglycemic activity expressed as percent glucose normalization in ob/ob mice at 0.1 mg/Kg; assay type: functional; summary of the method: as §1
Mus musculus [8] = test: In vivo hypoglycemic activity expressed as percent glucose normalization in db/db mice at 5 mg/Kg; assay type: functional
Mus musculus [9] = test: In vivo hypoglycemic activity expressed as percent glucose normalization in db/db mice at 0.05 mg/Kg; assay type: functional
Mus musculus [10] = test: In vivo hypoglycemic activity expressed as percent glucose normalization in db/db mice at 0.25 mg/Kg; assay type: functional
Mus musculus [11] = test: In vivo hypoglycemic activity expressed as percent glucose normalization in db/db mice at 0.5 mg/Kg; assay type: functional
Mus musculus [12] = test: In vivo hypoglycemic activity expressed as percent glucose normalization in ob/ob mice at 0.01 mg/Kg; assay type: functional; summary of the method: as §1
Mus musculus [13] = test: In vivo hypoglycemic activity expressed as percent glucose normalization in db/db mice at 0.1 mg/Kg; Inactive; assay type: functional, organism-based
Mus musculus [14] = test: In vivo hypoglycemic activity expressed as percent glucose normalization in db/db mice at 5 mg/Kg; Not tested; assay type: functional
Mus musculus [15] = test: In vivo hypoglycemic activity expressed as percent glucose normalization in db/db mice at 2.5 mg/Kg; assay type: functional

Structure (SMILES)	Glucose normalisation (Mus musculus [2]) [%]	Glucose normalisation (Mus musculus [3]) [%]	Glucose normalisation (Mus musculus [4]) [%]	Glucose normalisation (Mus musculus [8]) [%]	Glucose normalisation (Mus musculus [11]) [%]	also measured
CCOC(Cc1ccc2oc(Cc3nc(-c4ccc(OC)cc4)oc3C)cc2c1)C(=O)O (stereo not drawn)	100	46	100			Glucose normalisation (Mus musculus [1]): inactive
Cc1oc(C2CCCCC2)nc1Cc1cc2cc(CC3SC(=O)NC3=O)ccc2o1 (stereo not drawn)						Glucose normalisation (Mus musculus [5]): 100%; Glucose normalisation (Mus musculus [6]): inactive; Glucose normalisation (Mus musculus [7]): 90%
COC(Cc1ccc2oc(Cc3nc(-c4ccccc4)oc3C)cc2c1)C(=O)O (stereo not drawn)	100	44	83	94		Glucose normalisation (Mus musculus [9]): 82%
CCOC(CCc1ccc2oc(Cc3nc(-c4ccccc4)oc3C)cc2c1)C(=O)O (stereo not drawn)	90			100	75	Glucose normalisation (Mus musculus [10]): 13%
CCSC(Cc1ccc2oc(Cc3nc(-c4ccccc4)oc3C)cc2c1)C(=O)O (stereo not drawn)	60			86	80	Glucose normalisation (Mus musculus [10]): 3%
Cc1oc(-c2cccc(F)c2)nc1Cc1cc2cc(CC3SC(=O)NC3=O)ccc2o1 (stereo not drawn)						Glucose normalisation (Mus musculus [5]): 100%; Glucose normalisation (Mus musculus [12]): 12%; Glucose normalisation (Mus musculus [7]): 88%
CSC(Cc1ccc2oc(Cc3nc(-c4ccccc4)oc3C)cc2c1)C(=O)O (stereo not drawn)	89		26		100	Glucose normalisation (Mus musculus [10]): 16%
C=CCOC(Cc1ccc2oc(Cc3nc(-c4ccccc4)oc3C)cc2c1)C(=O)O (stereo not drawn)	85	27	85	92		Glucose normalisation (Mus musculus [9]): 91%
CCO[C@H](Cc1ccc2oc(Cc3nc(-c4ccccc4)oc3C)cc2c1)C(=O)O	74	16	19			
Cc1cccc(-c2nc(Cc3cc4cc(CC5SC(=O)NC5=O)ccc4o3)c(C)o2)c1 (stereo not drawn)						Glucose normalisation (Mus musculus [5]): 100%; Glucose normalisation (Mus musculus [12]): 78%; Glucose normalisation (Mus musculus [7]): 79%
Cc1oc(-c2ccccc2)nc1Cc1cc2cc(CC(SCc3ccccc3)C(=O)O)ccc2o1 (stereo not drawn)	88			100	93	Glucose normalisation (Mus musculus [10]): 72%; Glucose normalisation (Mus musculus [13]): inactive
CCCCCCCCSC(Cc1ccc2oc(Cc3nc(-c4ccccc4)oc3C)cc2c1)C(=O)O (stereo not drawn)	75		14	96	100	Glucose normalisation (Mus musculus [10]): 99%
CCOC(C(=O)O)c1ccc2oc(Cc3nc(-c4ccccc4)oc3C)cc2c1 (stereo not drawn)						Glucose normalisation (Mus musculus [14]): 9%
CCOC(Cc1ccc2oc(Cc3nc(-c4ccco4)oc3C)cc2c1)C(=O)O (stereo not drawn)	100	63	100			
CCCSC(Cc1ccc2oc(Cc3nc(-c4ccccc4)oc3C)cc2c1)C(=O)O (stereo not drawn)	69			94	82	Glucose normalisation (Mus musculus [10]): 39%
Cc1ccccc1-c1nc(Cc2cc3cc(CC4SC(=O)NC4=O)ccc3o2)c(C)o1 (stereo not drawn)						Glucose normalisation (Mus musculus [5]): 100%; Glucose normalisation (Mus musculus [12]): 11%; Glucose normalisation (Mus musculus [7]): 91%
Cc1oc(-c2ccccc2)nc1Cc1cc2cc(CC(OCc3ccccc3)C(=O)O)ccc2o1 (stereo not drawn)		74	100			Glucose normalisation (Mus musculus [9]): 100%
Cc1oc(-c2ccccc2)nc1Cc1cc2cc(CC3SC(=O)NC3=O)ccc2o1 (stereo not drawn)						Glucose normalisation (Mus musculus [12]): 76%; Glucose normalisation (Mus musculus [7]): 93%
CCCS[C@H](Cc1ccc2oc(Cc3nc(-c4ccccc4)oc3C)cc2c1)C(=O)O	56				45	Glucose normalisation (Mus musculus [15]): 75%
CCOC(Cc1ccc2oc(Cc3nc(-c4cccs4)oc3C)cc2c1)C(=O)O (stereo not drawn)	100	98	100			Glucose normalisation (Mus musculus [9]): 100%
CCO[C@@H](Cc1ccc2oc(Cc3nc(-c4ccccc4)oc3C)cc2c1)C(=O)O		78	100			
CCOC(Cc1ccc2oc(Cc3nc(-c4ccccc4)oc3C)cc2c1)C(=O)O (stereo not drawn)		69	100	100		Glucose normalisation (Mus musculus [10]): 100%; Glucose normalisation (Mus musculus [9]): 97%
CCCOC(Cc1ccc2oc(Cc3nc(-c4ccccc4)oc3C)cc2c1)C(=O)O (stereo not drawn)	100	43	100	100		Glucose normalisation (Mus musculus [9]): 76%
C#CCOC(Cc1ccc2oc(Cc3nc(-c4ccccc4)oc3C)cc2c1)C(=O)O (stereo not drawn)	74			100		
Cc1oc(-c2ccccc2)nc1Cc1cc2cc(CC(Sc3ccccc3)C(=O)O)ccc2o1 (stereo not drawn)	90		86	70	100	Glucose normalisation (Mus musculus [10]): 92%
Cc1oc(-c2ccc(Cl)cc2)nc1Cc1cc2cc(CC3SC(=O)NC3=O)ccc2o1 (stereo not drawn)						Glucose normalisation (Mus musculus [5]): 100%; Glucose normalisation (Mus musculus [12]): 0%; Glucose normalisation (Mus musculus [7]): 100%
Cc1oc(-c2ccccc2)nc1Cc1cc2cc(CC(OCCCO)C(=O)O)ccc2o1 (stereo not drawn)			91			Glucose normalisation (Mus musculus [9]): 19%
CCCS[C@@H](Cc1ccc2oc(Cc3nc(-c4ccccc4)oc3C)cc2c1)C(=O)O	91				52	Glucose normalisation (Mus musculus [15]): 69%
